Active and inactive are the calls of the source.
Key:
Cynomolgus monkey = test: In vivo inhibition of CYP11B2 in cynomolgus monkey assessed as reduction in ACTH-induced 11-deoxycorticosterone at 0.01 to 10 mg/kg, po preincubated for 1 hr followed by ACTH challenge and measured after 60 mins by LC/MS-MS analysis; assay type: functional, organism-based; conditions: Macaca fascicularis
In short: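 Cynomolgus monkeys preselected as Synacthen responders (at least 2-fold rise in aldosterone, cortisol and corticosterone). Two animals per group. Oral vehicle or compound at 0.01–10 mg/kg in hydroxyethylcellulose/polysorbate 80/paraben suspension (2 mL/kg) at T=0, then 14.5 µg/kg Synacthen i.m. at 1 hr. EDTA blood drawn from -5 min to 24 h. Plasma steroids measured by LC/MS-MS; data shown 60 min after challenge.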

[1] = Permeability of the compound measured at 18 hrs by PAMPA; assay type: ADME; conditions: read-out: permeability
In short: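 PAMPA sandwich format. Donor: compound diluted to 150 μM (DMSO <2%) in 0.05 M MOPSO pH 6.5 with 0.5% glycocholic acid. Acceptor: 0.05 M MOPSO pH 6.5. Membrane of 10% egg lecithin with 0.5% cholesterol in dodecane. Donor measured at start; acceptor and donor measured at ~18 hr.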

[2] = Selectivity ratio of IC50 for cynomolgus monkey CYP11B1 expressed in human G401 cells to IC50 for cynomolgus monkey CYP11B2 expressed in human G401 cells; assay type: cell-based
In short: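 Cells with endogenous FDXR/FDX and no detectable CYP11B activity, stably transfected (CMV promoter, neomycin selection, G-418 400 µg/mL) with CYP11B1 or CYP11B2 of the named species. Assayed in DMEM/F12 with 2.5% charcoal-treated FCS. Substrate 1 µM 11-deoxycorticosterone (B2) or 11-deoxycortisol (B1), 16 hr. Aldosterone or cortisol in supernatant measured by HTRF. IC50 from 4-parameter MMF fit; selectivity factor is the B1/B2 IC50 ratio.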

[3] = Intrinsic clearance in rat liver microsomes preincubated for 10 mins followed by NADPH regenerating system addition and measured up to 30 mins by LC/MS-MS analysis; assay type: ADME, Microsome
In short: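 Liver microsomes at 0.5 mg protein/mL in 100 mM potassium phosphate, pH 7.4. Compound preincubated 10 min at 37 °C. Intrinsic clearance scaled using the well-stirred liver model.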

[4] = Protein binding in cynomolgus monkey plasma assessed as unbound fraction at 1 uM by micro-equilibrium dialysis based LC-MS/MS analysis; assay type: ADME, cell-free, Macaca fascicularis
In short: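 Equilibrium dialysis of pooled rat or cynomolgus plasma against Soerensen buffer pH 7.4, 12–14 kDa cut-off membrane. Compounds tested in cassettes of 2–5 at 1 μM initial total concentration, with diazepam as control. Dialysis 5 hr at 37 °C under 5% CO₂. Unbound percentage by LC/MS-MS.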

[5] = Plasma clearance in iv dosed cynomolgus monkey; assay type: ADME, organism-based, Macaca fascicularis
[6] = Dose normalized AUC in cynomolgus monkey; assay type: ADME, Macaca fascicularis; conditions: in vivo
[7] = Dose normalized AUC in Wister-Han rat at 1 mg/kg, iv or 3 mg/kg, po administered as single dose by LC/MS-MS analysis; assay type: ADME, organism-based; conditions: in vivo
In short: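 Male Wistar-Han rats, single dose. IV 1 mg/kg, compound at 0.5 mg/mL in NMP:saline 30/70 (v/v). Oral 3 mg/kg, 0.25 mg/mL in 2% Klucel with 0.1% Polysorbate 80. Three rats per time point. Heparinized blood taken at eight (iv) or seven (po) time points, plasma stored at -20 °C. Plasma levels by LC/MS-MS. Non-compartmental analysis.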

[8] = target: T1, Cytochrome P450 11B2, mitochondrial (Homo sapiens, UniProt P19099); test: Inhibition of CYP11B2 in H295R cell assessed as reduction in aldosterone by LC/MS-MS method
T1 sequence (P19099 whole entry): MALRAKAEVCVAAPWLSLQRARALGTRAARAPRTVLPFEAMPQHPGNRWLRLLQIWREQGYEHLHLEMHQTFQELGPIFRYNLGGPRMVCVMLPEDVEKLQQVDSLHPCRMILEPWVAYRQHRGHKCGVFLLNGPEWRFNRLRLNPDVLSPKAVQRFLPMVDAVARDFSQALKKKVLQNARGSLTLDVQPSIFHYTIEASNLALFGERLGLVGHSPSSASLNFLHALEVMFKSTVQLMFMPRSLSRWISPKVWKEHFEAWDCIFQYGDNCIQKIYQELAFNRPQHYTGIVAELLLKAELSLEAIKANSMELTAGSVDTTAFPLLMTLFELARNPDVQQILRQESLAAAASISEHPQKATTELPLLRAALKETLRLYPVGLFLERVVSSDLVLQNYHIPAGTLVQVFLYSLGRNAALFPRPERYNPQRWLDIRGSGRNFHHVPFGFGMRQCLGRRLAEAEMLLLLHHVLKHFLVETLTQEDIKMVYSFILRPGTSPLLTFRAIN

Q: What does the source list for `CCS(=O)(=O)N1CC(Oc2cncc(N3C(=O)c4ccc(Cl)cc4C3(C)C)c2)C1`?
A: inhibition (Cynomolgus monkey): inactive; Papp at 18 h [1]: 4.17 ×10⁻⁶ cm/s; Ratio IC50 [2]: 664; predicted hepatic clearance (CLH) [3]: 5 mL/min/kg; fraction unbound at 1 µM [4]: 0.138; clearance [5]: 4.6 mL/min/kg; AUC/dose [6]: 1085 kg·ng·h/mL/mg; AUC/dose [7]: 2123 kg·ng·h/mL/mg; IC50 [8]: < 1 nM

Source: ChEMBL document CHEMBL4616681, “Discovery of 3-Pyridyl Isoindolin-1-one Derivatives as Potent, Selective, and Orally Active Aldosterone Synthase (CYP11B2) Inhibitors” (J Med Chem, 2020)
